Assay results from ChEMBL document CHEMBL4414643, “Pharmacokinetics of Phytocannabinoid Acids and Anticonvulsant Effect of Cannabidiolic Acid in a Mouse Model of Dravet Syndrome” (J Nat Prod, 2019).
Calls of active or inactive are those of the source.

Columns and labels:
[1] = Ratio of drug level in anesthetized C57BL/6J mouse brain to plasma at 10 mg/kg, ip administered as single dose measured upto 240 mins by LC-MS/MS analysis; format: ADME, organism-based; conditions: read-out: BPR
In short: (§1)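 Male and female mice (C57BL/6J or C57BL/6J x 129 F1), postnatal days 21-28, single i.p. injection at 10 mL/kg in vegetable oil or ethanol–Tween 80–saline (1:1:18). Blood taken by cardiac puncture under isoflurane at time points 15–240 min. Plasma and PBS brain homogenate extracted with ice-cold acetonitrile, diazepam internal standard, quantified by LC-MS/MS. Mean concentrations per time point (n = 3-5); noncompartmental analysis.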

[2] = Half life in anesthetized C57BL/6J mouse brain at 10 mg/kg, ip administered as single dose measured upto 240 mins in presence of tween-80 by LC-MS/MS analysis; format: ADME, organism-based; in short: as §1
[3] = Half life in anesthetized C57BL/6J mouse brain at 10 mg/kg, ip administered as single dose measured upto 240 mins in presence of vegetable oil by LC-MS/MS analysis; format: ADME, organism-based; in short: as §1
[4] = Tmax in anesthetized C57BL/6J mouse brain at 10 mg/kg, ip administered as single dose measured upto 240 mins in presence of tween-80 by LC-MS/MS analysis; format: ADME, organism-based; in short: as §1
[5] = AUC in anesthetized C57BL/6J mouse plasma at 10 mg/kg, ip administered as single dose measured upto 240 mins in presence of tween-80 by LC-MS/MS analysis; format: ADME, organism-based; parameters: dose 10 mg/kg, time < 4 hr, route intraperitoneal; in short: as §1
[6] = Half life in anesthetized C57BL/6J mouse plasma at 10 mg/kg, ip administered as single dose measured upto 240 mins by LC-MS/MS analysis; format: ADME, organism-based; in short: as §1
[7] = Tmax in anesthetized C57BL/6J mouse plasma at 10 mg/kg, ip administered as single dose measured upto 240 mins by LC-MS/MS analysis; format: ADME, organism-based; in short: as §1
[8] = AUC in anesthetized C57BL/6J mouse brain at 10 mg/kg, ip administered as single dose measured upto 240 mins in presence of vegetable oil by LC-MS/MS analysis; format: ADME, organism-based; parameters: dose 10 mg/kg, time < 4 hr, route intraperitoneal; conditions: in vivo, 4 h; in short: as §1
[9] = Drug uptake in plasma of anesthetized C57BL/6J mouse at 10 mg/kg, ip by LC-MS/MS analysis; format: ADME, organism-based; conditions: in vivo
In short: (§2)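 Mice aged 21-28 days postnatal received one i.p. dose (10 mL/kg), and plasma and brain were sampled at 15–240 min. Decarboxylated neutral cannabinoids were measured by LC-MS/MS against known standards, alongside the parent acid.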

[10] = Cmax in anesthetized C57BL/6J mouse brain at 10 mg/kg, ip administered as single dose measured upto 240 mins in presence of vegetable oil by LC-MS/MS analysis; format: ADME, organism-based; parameters: dose 10 mg/kg, route intraperitoneal; conditions: in vivo, 4 h; in short: as §1
[11] = Dissociation constant, pKa of compound; format: physicochemical
[12] = Cmax in anesthetized C57BL/6J mouse plasma at 10 mg/kg, ip administered as single dose measured upto 240 mins in presence of vegetable oil by LC-MS/MS analysis; format: ADME, organism-based; parameters: dose 10 mg/kg, route intraperitoneal; in short: as §1
[13] = Cmax in anesthetized C57BL/6J mouse plasma at 10 mg/kg, ip administered as single dose measured upto 240 mins by LC-MS/MS analysis; format: ADME, organism-based; parameters: dose 10 mg/kg, route intraperitoneal; in short: as §1
[14] = Half life in anesthetized C57BL/6J mouse plasma at 10 mg/kg, ip administered as single dose measured upto 240 mins in presence of vegetable oil by LC-MS/MS analysis; format: ADME, organism-based; in short: as §1
[15] = Partition coefficient, log P of compound; format: physicochemical; conditions: octanol/water
[16] = AUC in anesthetized C57BL/6J mouse plasma at 10 mg/kg, ip administered as single dose measured upto 240 mins in presence of vegetable oil by LC-MS/MS analysis; format: ADME, organism-based; parameters: time < 4 hr, dose 10 mg/kg, route intraperitoneal; in short: as §1
[17] = Tmax in anesthetized C57BL/6J mouse plasma at 10 mg/kg, ip administered as single dose measured upto 240 mins in presence of vegetable oil by LC-MS/MS analysis; format: ADME, organism-based; in short: as §1
[18] = AUC in anesthetized C57BL/6J mouse brain at 10 mg/kg, ip administered as single dose measured upto 240 mins by LC-MS/MS analysis; format: ADME, organism-based; parameters: dose 10 mg/kg, time < 4 hr, route intraperitoneal; conditions: in vivo, 4 h; in short: as §1
[19] = AUC in anesthetized C57BL/6J mouse plasma at 10 mg/kg, ip administered as single dose measured upto 240 mins by LC-MS/MS analysis; format: ADME, organism-based; parameters: time < 4 hr, dose 10 mg/kg, route intraperitoneal; in short: as §1
Mus musculus [20] = assay: Anticonvulsant activity against hyperthermia-induced seizure in Scn1aRX/+ mouse model of Dravet syndrome assessed as increase in generalized tonic-clonic seizure temperature threshold at 10 to 30 mg/kg, ip administered as single dose measured by RET-3 rectal probe; format: functional, organism-based
[21] = Tmax in anesthetized C57BL/6J mouse plasma at 10 mg/kg, ip administered as single dose measured upto 240 mins in presence of tween-80 by LC-MS/MS analysis; format: ADME, organism-based; in short: as §1
[22] = Cmax in anesthetized C57BL/6J mouse brain at 10 mg/kg, ip administered as single dose measured upto 240 mins by LC-MS/MS analysis; format: ADME, organism-based; parameters: dose 10 mg/kg, route intraperitoneal; conditions: in vivo, 4 h; in short: as §1
[23] = Cmax in anesthetized C57BL/6J mouse brain at 10 mg/kg, ip administered as single dose measured upto 240 mins in presence of tween-80 by LC-MS/MS analysis; format: ADME, organism-based; parameters: dose 10 mg/kg, route intraperitoneal; conditions: in vivo, 4 h; in short: as §1
[24] = Cmax in anesthetized C57BL/6J mouse plasma at 10 mg/kg, ip administered as single dose measured upto 240 mins in presence of tween-80 by LC-MS/MS analysis; format: ADME, organism-based; parameters: dose 10 mg/kg, route intraperitoneal; in short: as §1
[25] = Tmax in anesthetized C57BL/6J mouse brain at 10 mg/kg, ip administered as single dose measured upto 240 mins by LC-MS/MS analysis; format: ADME, organism-based; in short: as §1
[26] = Half life in anesthetized C57BL/6J mouse plasma at 10 mg/kg, ip administered as single dose measured upto 240 mins in presence of tween-80 by LC-MS/MS analysis; format: ADME, organism-based; in short: as §1
[27] = Tmax in anesthetized C57BL/6J mouse brain at 10 mg/kg, ip administered as single dose measured upto 240 mins in presence of vegetable oil by LC-MS/MS analysis; format: ADME, organism-based; in short: as §1
[28] = Ratio of drug level in anesthetized C57BL/6J mouse brain to plasma at 5 mg/kg, ip administered as single dose measured upto 240 mins in presence of tween-80 by LC-MS/MS analysis; format: ADME, organism-based; conditions: read-out: BPR
[29] = Ratio of drug level in anesthetized C57BL/6J mouse brain to plasma at 5 mg/kg, ip administered as single dose measured upto 240 mins in presence of vegetable oil by LC-MS/MS analysis; format: ADME, organism-based; conditions: read-out: BPR
[30] = Drug metabolism in brain of anesthetized C57BL/6J mouse at 10 mg/kg, ip by LC-MS/MS analysis; format: ADME, organism-based; conditions: in vivo; in short: as §2
[31] = AUC in anesthetized C57BL/6J mouse brain at 10 mg/kg, ip administered as single dose measured upto 240 mins in presence of tween-80 by LC-MS/MS analysis; format: ADME, organism-based; parameters: dose 10 mg/kg, time < 4 hr, route intraperitoneal; conditions: in vivo, 4 h; in short: as §1
[32] = Half life in anesthetized C57BL/6J mouse brain at 10 mg/kg, ip administered as single dose measured upto 240 mins by LC-MS/MS analysis; format: ADME, organism-based; in short: as §1
Mus musculus [33] = assay: Anticonvulsant activity against hyperthermia-induced seizure in ip administered Scn1aRX/+ mouse model of Dravet syndrome assessed as effective dose causing increase in generalized tonic-clonic seizure temperature threshold measured by RET-3 rectal probe; format: functional
[34] = Drug metabolism in brain of anesthetized C57BL/6J mouse assessed as decrease in decarboxylation of parent compound at 10 mg/kg, ip by LC-MS/MS analysis; format: ADME, organism-based; conditions: in vivo; in short: as §2
[35] = Drug metabolism in plasma of anesthetized C57BL/6J mouse assessed as decrease in decarboxylation of parent compound at 10 mg/kg, ip by LC-MS/MS analysis; format: ADME, organism-based; conditions: in vivo; in short: as §2
[36] = Drug uptake in plasma of anesthetized C57BL/6J mouse assessed as purity of compound at 10 mg/kg, ip by LC-MS/MS analysis; format: ADME, organism-based; conditions: in vivo; in short: as §2

SMILES | Kp at 4 h [1] | AUC at 4 h [5] | half-life [6] | Tmax [7] | Drug uptake [9] | pKa [11] | Cmax [12] | Cmax [13] | half-life [14] | logP [15] | AUC at 4 h [16] | Tmax [17] | AUC [18] | AUC at 4 h [19] | Tmax [21] | Cmax [22] | Cmax [24] | Tmax [25] | half-life [26] | Drug metabolism [30] | further results
C=C(C)[C@@H]1CCC(C)=C[C@H]1c1c(O)cc(CCCCC)c(C(=O)O)c1O [CANNABIDIOLIC ACID] | 0.04 | 9970 ng·h/mL | 92 min | 30 min | 0.5% | 2.91 | 29600 ng/mL | 29600 ng/mL | 92 min | 6.63 | 78300 ng·h/mL | 30 min | 183 µg·min/g | 78300 ng·h/mL | 15 min | 2 ng/mg | 17600 ng/mL | 45 min | 55 min | Metabolite_Notdetected | half-life [2]: 67 min; half-life [3]: 41 min; Tmax [4]: 30 min; AUC [8]: 183 ng·min/g; Cmax [10]: 2 ng/mg; Activity (Mus musculus [20]): Active; Cmax [23]: 13.2 ng/mg; Tmax [27]: 45 min; Kp at 4 h [28]: 1.9; Kp at 4 h [29]: 0.04; AUC [31]: 1142 ng·min/g; half-life [32]: 41 min
C=C(C)[C@@H]1CCC(C)=C[C@H]1c1c(O)cc(CCCCC)cc1O [CANNABIDIOL] |  |  |  |  |  |  |  |  |  |  |  |  |  |  |  |  |  |  |  |  | ED (Mus musculus [33]): 100 mg/kg
CCCCCc1cc(O)c(C/C=C(\C)CCC=C(C)C)c(O)c1C(=O)O [CANNABIGEROLIC ACID] | 0.02 |  | 62 min | 45 min |  | 2.92 |  | 63500 ng/mL |  | 7.35 |  |  | 94 µg·min/g | 99300 ng·h/mL |  | 2.3 ng/mg |  | 30 min |  |  | Drug metabolism [34]: Metabolite_Notdetected; Drug metabolism [35]: Metabolite_Notdetected; half-life [32]: 31 min
CCCCCc1cc2c(c(O)c1C(=O)O)[C@@H]1C=C(C)CC[C@H]1C(C)(C)O2 [DELTA9-TETRAHYDROCANNABINOLIC ACID A] |  | 5630 ng·h/mL | 67 min | 15 min | 1% | 2.89 | 2800 ng/mL | 2800 ng/mL | 67 min | 6.25 | 5030 ng·h/mL | 15 min |  | 5030 ng·h/mL | 15 min |  | 6900 ng/mL |  | 33 min | Metabolite_Notdetected | Cmax ([10]; BLD = below limit of detection): Bld; Drug uptake [36]: 95%; Cmax ([22]; BLD = below limit of detection): Bld; Cmax ([23]; BLD = below limit of detection): Bld
